Experimental data reported in ChEMBL document CHEMBL1800016, “Novel thiazolidinedione derivatives with anti-obesity effects: dual action as PTP1B inhibitors and PPAR-γ activators” (Bioorg Med Chem Lett, 2010).
Calls of active or inactive are those of the source. The calls are words filed in the database; no cut-off is given here.

Assays:
[1] = target: T1, Tyrosine-protein phosphatase 1 (Saccharomyces cerevisiae S288c, UniProt P25044); assay: Inhibition of yeast PTP1 expressed in Escherichia coli assessed as p-nitrophenol release from pNPP substrate preincubated for 10 mins
T1 sequence (P25044 whole entry): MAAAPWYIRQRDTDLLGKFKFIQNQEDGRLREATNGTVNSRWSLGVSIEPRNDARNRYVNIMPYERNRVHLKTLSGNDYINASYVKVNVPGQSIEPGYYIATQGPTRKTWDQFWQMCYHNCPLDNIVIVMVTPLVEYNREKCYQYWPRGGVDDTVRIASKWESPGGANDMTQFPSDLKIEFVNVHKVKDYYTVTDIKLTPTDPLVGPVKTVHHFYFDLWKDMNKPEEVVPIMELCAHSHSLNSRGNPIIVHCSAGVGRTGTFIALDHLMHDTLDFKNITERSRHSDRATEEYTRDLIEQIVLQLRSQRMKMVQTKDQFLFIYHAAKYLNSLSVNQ
How it was run: (§1)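 IC50 values against the PTP panel, with enzymes prepared as described in the supplementary material. Values are means ± SD of two or more experiments.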

[2] = target: T2, Peroxisome proliferator-activated receptor gamma (Homo sapiens) (UniProt P37231); assay: Agonist activity at PPARgamma expressed in HepG2 cells co-expressing PPRE assessed as concentration required for maximal activation after 24 hrs by luciferase reporter gene assay; format: functional, cell-based
T2 sequence (whole entry): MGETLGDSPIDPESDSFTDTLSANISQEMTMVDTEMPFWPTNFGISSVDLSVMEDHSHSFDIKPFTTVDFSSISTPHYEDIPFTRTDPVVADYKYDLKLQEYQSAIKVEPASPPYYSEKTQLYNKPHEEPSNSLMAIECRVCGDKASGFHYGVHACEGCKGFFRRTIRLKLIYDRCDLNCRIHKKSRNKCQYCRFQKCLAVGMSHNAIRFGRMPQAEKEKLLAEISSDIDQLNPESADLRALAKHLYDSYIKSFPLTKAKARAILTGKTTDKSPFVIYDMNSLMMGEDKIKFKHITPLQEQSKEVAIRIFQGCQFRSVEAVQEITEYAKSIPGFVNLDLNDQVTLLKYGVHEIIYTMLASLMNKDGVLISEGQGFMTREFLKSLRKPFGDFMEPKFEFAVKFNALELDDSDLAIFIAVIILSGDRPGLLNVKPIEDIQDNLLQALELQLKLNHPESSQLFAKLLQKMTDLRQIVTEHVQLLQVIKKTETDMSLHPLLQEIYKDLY

[3] = target: T3, Peroxisome proliferator-activated receptor gamma (Homo sapiens, UniProt P37231); assay: Agonist activity at PPARgamma expressed in HepG2 cells co-expressing PPRE assessed as transcriptional activation after 24 hrs by luciferase reporter gene assay; format: functional, cell-based
T3 sequence (P37231 whole entry): T2 sequence (whole entry)
How it was run: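 HepG2 cells were transfected with a PPRE-driven luciferase reporter plus CMV-βGal. The basic luciferase reporter without a PPRE site served as the negative control. Compounds were added 6 h after transfection. Cells were lysed 24 h later. Luciferase activity was read on a luminometer and normalized to β-galactosidase for transfection efficiency. Two independent experiments; error as SEM.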

Mus musculus [4] = assay: Antiobesity activity in high fat diet-fed diabetic C57BL/6J Jms Slc mouse model assessed as decrease in retroperitoneal fat at 2.6 mg/day administered with food for 4 weeks; format: functional
How it was run: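 DIO male C57BL/6J Jms Slc mice were fed a 45%-fat HFD for 8 wk, then HFD with 0.1% w/w compound in feed (about 2.6 mg/day/mouse) for 4 wk. A 10%-fat LFD lean group ran throughout. Measures were weight gain, feed efficiency (weight gain/kcal ×100), and epididymal and retroperitoneal fat pad weights. n = 8/group; mean ± SEM; one-way ANOVA.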

Mus musculus [5] = assay: Toxicity in high fat diet-fed diabetic C57BL/6J Jms Slc mouse model assessed as change in weight of kidney at 2.6 mg/day administered with food for 4 weeks; format: organism-based; details: in vivo, po, 672 h
How it was run: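 At the end of the 4 wk in-feed dosing (about 2.6 mg/day/mouse in HFD), liver, kidney and lung weights were compared across the lean LFD, HFD control and treated groups.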

Mus musculus [6] = assay: Antiobesity activity in high fat diet-fed diabetic C57BL/6J Jms Slc mouse model assessed as decrease in non-esterified free fatty acid level in serum at 2.6 mg/day administered with food for 4 weeks; format: functional
How it was run: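 DIO mice were fed HFD for 8 wk, then HFD containing 0.1% w/w compound (about 2.6 mg/day/mouse) for 4 wk. At the end of feeding, mice were deprived of food overnight. Serum total cholesterol, triglyceride and NEFA were then measured. Values are mean ± SEM.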

Mus musculus [7] = assay: Antidiabetic activity in high fat diet-fed diabetic C57BL/6J Jms Slc mouse model assessed as normalization of blood glucose level at 2.6 mg/day administered with food for 4 weeks measured 60 mins after last dose by glucose tolerance test; format: functional, organism-based
How it was run: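 Mice were male C57BL/6J Jms Slc, 5 wk old after 1 wk acclimatization. They were fed a 45%-fat HFD for 8 wk, then HFD with compound mixed in (1.0 g/kg diet, about 2.6 mg/day/mouse, 78 mg/day/kg) for 4 wk. Each mouse was fasted 6 h from the start of the light cycle and fasting glucose was measured. Glucose 1.0 g/kg was then given i.p., with readings at 60 and 90 min.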

[8] = Selectivity ratio of IC50 for yeast PTP1 to IC50 for PTP1B
[9] = Selectivity ratio of IC50 for membrane proximal catalytic domain of LAR-D1 to IC50 for PTP1B
[10] = target: T4, Tyrosine-protein phosphatase non-receptor type 2 (Homo sapiens, UniProt P17706); assay: Inhibition of TC-PTP assessed as p-nitrophenol release from pNPP substrate preincubated for 10 mins; how it was run: as §1
T4 sequence (P17706 whole entry): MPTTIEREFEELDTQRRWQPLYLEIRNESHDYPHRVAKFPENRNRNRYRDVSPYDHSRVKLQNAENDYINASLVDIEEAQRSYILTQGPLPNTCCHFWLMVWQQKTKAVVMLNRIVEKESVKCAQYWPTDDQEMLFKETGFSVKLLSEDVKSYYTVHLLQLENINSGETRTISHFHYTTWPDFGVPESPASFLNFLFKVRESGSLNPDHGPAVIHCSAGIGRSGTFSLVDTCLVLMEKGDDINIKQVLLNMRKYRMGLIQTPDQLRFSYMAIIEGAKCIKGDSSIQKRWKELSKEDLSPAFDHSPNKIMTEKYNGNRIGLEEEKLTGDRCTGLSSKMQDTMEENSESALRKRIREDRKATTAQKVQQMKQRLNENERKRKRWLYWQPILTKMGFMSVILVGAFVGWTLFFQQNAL

IC50 [1]: 12 µM
Activity [2]: 1.5 µM
EC50 [3]: 0.34 µM
Ratio IC50 [8]: > 10
Ratio IC50 [9]: > 10
IC50 [10]: 19 µM
SMILES: Cc1ccc(S(=O)(=O)Oc2cc(OCc3ccc(C(F)(F)F)cc3)c(/C=C3\SC(=O)NC3=O)cc2Br)cc1
Activity (Mus musculus [4]): 0.43 g
Activity (Mus musculus [5]): Non-toxic
Activity (Mus musculus [6]): 0.2 mM
Activity (Mus musculus [7]): Active
